Experimental findings from ChEMBL document CHEMBL5532699, “Design, docking optimization, and evaluation of biotin-PEG4-1,8-naphthalimide as a potent and safe antitumor agent with dual targeting of ferroptosis and DNA” (RSC Med Chem, 2024) are described below.

Active and inactive are the calls of the source. The calls are words filed in the database; no cut-off is given here.

The subject of data set [1] is MGC-803. Put plainly: Induction of cell cycle arrest at S phase in human MGC-803 cells assessed as decrease in CDK2 protein expression level at 25 to 50 uM incubated for 24 hrs by Western blot analysis. The class given is functional, cell-based. The conditions noted are these: dose 25-50 µM. A digest of the protocol:
(§1)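 MGC-803 cells treated 25 or 50 μM for 24 h, lysed in ice-cold 1% SDS/Tris-HCl pH 7.5 buffer with EDTA, NaCl and protease inhibitors, spun 12,000g 18 min. Protein quantified by BCA; 40–50 μg resolved on 10% SDS-PAGE, transferred to PVDF, milk-blocked 2 h, primary antibody overnight, HRP secondary 1 h at RT. ECL detection with densitometry.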
On the technique in general: In western blotting, separated proteins are transferred to a membrane and probed.

Data set [2] can be described thus: Toxicity in nude mouse xenografted with human MGC-803 cells assessed as reduction in body weight at 24 to 48 mg/kg, ip administered once every two days for 21 days. The class given is organism-based. As to conditions: in vivo, 504 h, dose 24-48 mg/kg, time 21 day. A digest of the protocol: (§2)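 1×10^6 tumor cells injected s.c. into the right flank of nude mice. At mean tumor volume 60–80 mm³, animals randomized to vehicle or treatment groups (n = 6). Compound in 5% v/v DMSO/saline given i.p. every 2 days. Tumor size and weight recorded; volume = lw²/2 from length and width. Body weight tracked as the systemic toxicity index.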
In general terms: In xenograft studies the graft and the host belong to different species.

Data set [3] deals with MGC-803. Put plainly: Induction of ferroptosis in human MGC-803 cells assessed as accumulation of intracellular ROS level by measuring increase in red fluorescence intensity at 25 to 50 uM incubated for 24 hrs by DHE staining based confocal microscopic analysis. The class given is functional, cell-based. The conditions noted are these: dose 25-50 µM.
Data set [4] concerns MGC-803. Description: Inhibition of DNA synthesis in human MGC-803 cells at 25 to 50 uM incubated for 24 hrs by EdU staining based fluorescence microscopic analysis. The class given is functional, cell-based. The conditions noted are these: dose 25-50 µM.
Data set [5] relates to MGC-803. Put plainly: Effect on FACL4 protein expression in human MGC-803 cells at 25 to 50 uM incubated for 24 hrs by Western blot analysis. The class given is functional, cell-based. As to conditions: dose 25-50 µM. A digest of the protocol: as §1
Data set [6] in a line: Toxicity in nude mouse xenografted with human MGC-803 cells assessed as pathological changes in liver at 12 to 48 mg/kg, ip administered once every two days for 21 days by H and E staining based analysis. In kind it is organism-based. As to conditions: in vivo, 504 h, dose 12-48 mg/kg, time 21 day. Put shortly:
(§3)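 Nude mice carrying s.c. xenografts (1×10^6 cells, right flank) randomized at 60–80 mm³ (n = 6), dosed i.p. every 2 days in 5% v/v DMSO/saline. Major organs examined by H&E staining at 200× magnification.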

A further data set concerns T-24. Put plainly: Antiproliferative activity against human T24 cells incubated for 48 hrs by MTT assay. The class given is functional, cell-based. The conditions noted are these: T-24, 48 h. A digest of the protocol:
(§4)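 Monolayer cells in DMEM with 10% FBS, penicillin and streptomycin, 37°C, 5% CO2. Exponentially growing cells were seeded in 96-well plates and exposed to compound for 48 h. MTT was then added for 4 h at 37°C. Medium was removed, formazan dissolved in DMSO, and OD read at 490 nm. Each plate had five replicate wells, and assays were repeated three times per line.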
On the technique in general: Tetrazolium assays rely on reduction of a dye to a coloured formazan, in cell work by metabolically active cells.

Data set [7] has as its system MGC-803. Put plainly: Induction of DNA damage in human MGC-803 cells assessed as appearance of long DNA tails at 25 to 100 uM incubated for 24 hrs by comet assay. The class given is functional, cell-based. The conditions noted are these: dose 25-100 µM. Put shortly:
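MGC-803 cells exposed 25, 50 or 100 μM for 24 h, mixed 1:8 with low-melt agarose on comet slides, held 1 day at 4°C in dark, lysed 2 h at 4°C. Alkaline unwinding (1 mM EDTA, 300 mM NaOH, pH >13) 45 min at 4°C; electrophoresis in 1 mM EDTA/200 mM NaOH at 25 V, 30 min. Washed in Tris-HCl pH 7.5, PI-stained, imaged by fluorescence microscopy.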

Data set [8] relates to MGC-803. Put plainly: Antitumor activity against human MGC-803 cells xenografted in nude mouse assessed as tumor inhibition ratio at 48 mg/kg, ip administered once every two days for 21 days relative to control. In kind it is functional. As to conditions: MGC-803, 504 h, time 21 day. A digest of the protocol:
as §2

In another data set the test system is A549. Description: Antiproliferative activity against human A549 cells incubated for 48 hrs by MTT assay. The class given is functional, cell-based. The conditions noted are these: A549, 48 h. A digest of the protocol: as §4
Data set [9] has as its system MGC-803. Description: Induction of ferroptosis in human MGC-803 cells assessed as appearance of ruptured mitochondria at 5 uM incubated for 24 hrs by TEM analysis. In kind it is functional, cell-based. Put shortly:
(§5)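 Cell samples prefixed in 3% glutaraldehyde, postfixed in 1% osmium tetroxide, dehydrated through graded acetone (30–100%), embedded in Epon812, cut into 60–90 nm ultrathin sections on copper grids, stained with uranyl acetate 10–15 min and lead citrate 1–2 min at room temperature, examined by TEM.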

Data set [10] relates to MGC-803. Description: Induction of cell cycle arrest at S phase in human MGC-803 cells assessed as increase in P21 protein expression level at 25 to 50 uM incubated for 24 hrs by Western blot analysis. In kind it is functional, cell-based. The conditions noted are these: dose 25-50 µM. Put shortly: as §1
In the next data set the test system is Supercoiled DNA. Put plainly: Binding affinity to supercoiled circular pBR322 plasmid DNA (unknown origin) assessed as DNA intercalation by measuring migration in gel at 25 to 200 uM incubated for 4 hrs by PI and EtBr staining based gel electrophoresis. In kind it is nucleic-acid assay. As to conditions: dose 25-200 µM, in the assay text read “GelRed staining” for “PI and EtBr staining”. Put shortly: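 0.20 μg pBR322 DNA in relaxation buffer (10 mM Tris, 0.1 mM EDTA, 5 mM MgCl₂, 50 mM KCl, 0.01% BSA, pH 7.5), 20 μL, incubated 4 h at 37°C with or without compound at varied concentrations. Stopped with SDS/bromophenol blue/glycerol loading buffer, run on 0.8% agarose in TAE, stained with GelRed; supercoiled and linear forms scored.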

A short description of data set [11]: Toxicity in nude mouse xenografted with human MGC-803 cells assessed as pathological changes in lungs at 12 to 48 mg/kg, ip administered once every two days for 21 days by H and E staining based analysis. In kind it is organism-based. As to conditions: in vivo, 504 h, dose 12-48 mg/kg, time 21 day. A digest of the protocol:
as §3

Data set [12] deals with MGC-803. Description: Induction of ferroptosis in human MGC-803 cells assessed as increase in intracellular iron level incubated for 24 hrs by FerroOrange staining based confocal microscopic analysis. In kind it is functional, cell-based. As to conditions: dose 25-50 µM.
For data set [13], the system named is MGC-803. Put plainly: Induction of ferroptosis in human MGC-803 cells assessed as increase in mitochondrial membrane density at 5 uM incubated for 24 hrs by TEM analysis. In kind it is functional, cell-based. Put shortly: as §5
The test system of data set [14] is MGC-803. Put plainly: Induction of cell cycle arrest at S phase in human MGC-803 cells assessed as decrease in cyclin E1 protein expression level at 25 to 50 uM incubated for 24 hrs by Western blot analysis. The class given is functional, cell-based. The conditions noted are these: dose 25-50 µM. Put shortly:
as §1

A further data set has as its system U-251. Put plainly: Antitumor activity against human U-251 cells xenografted in nude mouse assessed as tumor inhibition ratio at 48 mg/kg, ip administered once every two days for 21 days relative to control. The class given is functional. The conditions noted are these: U-251, 504 h, time 21 day. A digest of the protocol: as §2
Data set [15] can be described thus: Toxicity in nude mouse xenografted with human U-251 cells assessed as pathological changes in liver at 24 to 48 mg/kg, ip administered once every two days for 21 days by H and E staining based analysis. The class given is organism-based. The conditions noted are these: in vivo, 504 h, dose 24-48 mg/kg, time 21 day. A digest of the protocol: as §3
The subject of data set [16] is MGC-803. Put plainly: Antitumor activity against human MGC-803 cells xenografted in nude mouse assessed as tumor inhibition ratio at 24 mg/kg, ip administered once every two days for 21 days relative to control. The conditions noted are these: MGC-803, 504 h, time 21 day. The class given is functional. Put shortly: as §2
Data set [17] is described as follows: Cytotoxicity against HUVEC cells incubated for 48 hrs by MTT assay. In kind it is toxicity, cell-based. As to conditions: human. Put shortly:
as §4

Data set [18] can be described thus: Toxicity in nude mouse xenografted with human U-251 cells assessed as pathological changes in spleen at 24 to 48 mg/kg, ip administered once every two days for 21 days by H and E staining based analysis. The class given is organism-based. The conditions noted are these: in vivo, 504 h, dose 24-48 mg/kg, time 21 day. A digest of the protocol:
as §3

As to `CN(C)CCN1C(=O)c2cccc3c(N4CCN(C(=O)CCOCCOCCOCCOCCNC(=O)CCCCC5SCC6NC(=O)NC65)CC4)ccc(c23)C1=O` (configuration not stated), the result in the data set on MGC-803 [1], in the data set on MGC-803 [3], in the data set with MGC-803 [7], in the data set on MGC-803 [9], in the data set on MGC-803 [10] and in the data set on Supercoiled DNA was Active. In addition, the result with MGC-803 [13] and in the data set with MGC-803 [14] was Active. For the same molecule, the Activity entry in [2] is “Non-Toxic”; in data set [6], “Non-Toxic”; in data set [11], “Non-Toxic”; in the data set on MGC-803 [12], “Dose-Dependent Effect”; in data set [15] it was “Non-Toxic”; in data set [18] it was “Non-Toxic”. Besides, the inhibition entry in the data set on MGC-803 [4] is “Active”. Besides, the result in the data set with MGC-803 [5] was inactive. The IC50 in the data set on T-24 and in the data set on A549 was > 50 µM each time. In addition, the inhibition in vivo – broadly, how much of the control response was suppressed – at 48 mg/kg came to 65.5% in the data set with MGC-803 [8] and 76.2% in the data set on U-251. Moreover, in the data set on MGC-803 [16], the inhibition in vivo at 24 mg/kg was found to be 39.6%. For the same molecule, the IC50 – broadly, the point on the concentration scale where inhibition reaches its midpoint – at 48 h in [17] was > 50 µM.
